Screening data: PubChem BioAssay, The Scripps Research Institute Molecular Screening Center
OXTR ag = human OXTR agonists, primary screen, fluorescence, CHO-OTR cells, Fluo-8 calcium; activation, % at 3 µM; actives 0.32% (n = 320,000); Fluo-8 calcium fluorescence; normalized: DMSO 0%, oxytocin 100%;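 active = activation above the mean of all tested compounds plus 3 SD, cutoff set per screening run, cut at about 20% in these data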;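 note: peak over basal fluorescence ratio from a 100 s FLIPR kinetic read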
V1aR counter = agonists of human V1a receptor, primary screen, counter-screen for OXTR agonist project, fluorescence, CHO-V1R cells; AID 2797, 2010; Fluo-8 calcium fluorescence, agonist mode; 0% DMSO, 100% 3 nM vasopressin; Vasopressin V1a receptor (Homo sapiens), P37288; activation, % at 3 µM; actives 0.25% (n = 320,000);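 active = activation above the mean activation of all tested compounds plus 3 SD, per screening run, cut at about 20% in these data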;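 note: signal is peak over basal fluorescence ratio across a 100 second FLIPR read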
TRPML3 agonist = human TRPML3 channel agonists, primary screen, cell-based, HEK293 TRPML3-YFP, Fluo-8 calcium fluorescence, 3 µM; 100% = the carbachol control signal; activation, % at 3 µM; actives 0.29% (n = 220,000);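 active = activation above its plate's cutoff, the mean activation of the plate's test wells plus 3 SD, cut at about 12% in these data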
Target sequence (Q8TDD5 whole entry, looked up): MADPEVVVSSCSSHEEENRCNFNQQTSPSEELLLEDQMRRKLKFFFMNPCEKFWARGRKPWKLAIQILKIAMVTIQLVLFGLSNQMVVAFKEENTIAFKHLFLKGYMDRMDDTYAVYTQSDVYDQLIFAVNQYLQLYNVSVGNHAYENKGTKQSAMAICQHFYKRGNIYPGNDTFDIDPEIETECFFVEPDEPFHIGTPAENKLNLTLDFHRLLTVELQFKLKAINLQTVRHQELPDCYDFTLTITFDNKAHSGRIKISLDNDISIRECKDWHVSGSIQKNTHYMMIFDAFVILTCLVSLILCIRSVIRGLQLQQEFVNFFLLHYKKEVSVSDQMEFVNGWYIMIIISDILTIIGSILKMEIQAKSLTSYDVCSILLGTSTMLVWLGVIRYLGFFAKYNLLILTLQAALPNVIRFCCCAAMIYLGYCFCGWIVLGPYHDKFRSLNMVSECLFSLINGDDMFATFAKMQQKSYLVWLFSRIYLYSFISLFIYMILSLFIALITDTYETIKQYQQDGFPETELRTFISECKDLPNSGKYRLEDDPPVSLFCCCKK
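system = HEK293 cells stably carrying human TRPML3-YFP | doses = one concentration, 3 µM nominal, 0.3% DMSO | timing = dye loading 1 h 37 °C then 30 min ambient, 125 s read | detection = Fluo-8 calcium dye fluorescence, ex 470-495, em 515-575 nm | benchmarks = high control carbachol 87 µM, low control DMSO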
OXTR potentiator = human OXTR potentiators, primary screen, fluorescence, CHO-OTR cells, Fluo-8 calcium; Fluo-8 calcium fluorescence, potentiator mode; 0% = oxytocin EC15, 100% = EC100; activation, % at 3 µM; actives 0.061% (n = 320,000);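 active = activation above that plate's cutoff, the mean activation of tested compounds plus 3 SD, cut at about 6.6% in these data, passing the limit was not always enough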
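Measured by – Fluo-8 calcium dye fluorescence · Test system – human OTR in CHO cells · Dosing – one concentration, 3.0 µM compound · Controls – EC15 oxytocin alone as 0%, 75 nM oxytocin as 100% · Evaluation – normalized max/min fluorescence ratio, % activation · Timing – 6 min pre-incubation, 100 s read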
zfTRPN1 agonist = zebrafish TRPN1 channel agonists, primary screen, cell-based, HEK293, calcium fluorescence | HEK293 zebrafish TRPN1-YFP, Fluo-8 calcium fluorescence; 100% = response to 87 µM carbachol | activation, % at 3 µM | AID 1424, 2008 | actives 0.18% (n = 220,000) | transient receptor potential cation channel N1 (TRPN1/NompC), Danio rerio;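 active = activation above its plate's cutoff, the mean activation of test wells on that plate plus 3 SD, cut at about 19% in these data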
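Control set: carbachol 87 µM as high control, DMSO as low control; system: HEK293 stable line with zebrafish TRPN1-YFP; read-out: % activation versus carbachol response; detection: intracellular calcium fluorescence with Fluo-8; doses: single test compound dose, 3 µM nominal, 0.3% DMSO; schedule: dye 1 h 37 °C plus 30 min RT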
OXTR agonist cf = human OXTR agonists, confirmation, fluorescence, CHO-OTR cells, triplicate | shares compounds with OXTR ag | Fluo-8 calcium fluorescence, agonist | activation, % at 3 µM | actives 20% (n = 390);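 active = mean activation above about 20% derived from the earlier single-dose screen, limit read from the data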;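 note: peak over minimum fluorescence ratio per well during a 100 second FLIPR read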
V1aR counter 3x = V1a receptor agonists, calcium signal, counter-screen for OXTR agonist project, triplicate, fluorescence, CHO-V1R cells | shares compounds with OXTR ag | Fluo-8 calcium fluorescence | activation, % at 3 µM | actives 10% (n = 390) | AID 434991, 2010;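 active = mean activation over triplicate exceeds the hit threshold set in the earlier primary screen, cut at about 20% in these data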;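 note: peak over basal fluorescence ratio within a 100 second read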
Each line names hits and unclear results; the compound was inactive in the other large screens (follow-up assays come after a bar, where shown). The list is not random: actives were taken first. Their share in the collection is about 0.55%.

Fc1ccc2[nH]c3c(NCc4ccccc4)ncnc3c2c1	OXTR ag 24.4 (no result: TRPML3 agonist, zfTRPN1 agonist) | OXTR agonist cf inactive | V1aR counter 3x inactive
O=C(c1ccccc1)c1ccc(C(=O)N2CCCC(C(F)(F)F)C2)cc1 (configuration not stated)	none (no result: TRPML3 agonist, zfTRPN1 agonist)
Cc1[nH]n(-c2ccc(Cl)cc2)c(=O)c1C=Nc1ccc(S(=O)(=O)N2CCOCC2)cc1	OXTR ag 22.1 | OXTR agonist cf inactive | V1aR counter 3x inactive
Cc1cc(=O)c2cccc(Br)c2[nH]1	none
Cc1ccc(C2=NS(=O)(=O)N(C)C(C(=O)NCc3cccs3)=C2)cc1	none (no result: TRPML3 agonist, zfTRPN1 agonist)
CCC1(c2ccc(F)cc2)NC(=O)N(CC(=O)N2c3ccccc3CC2C)C1=O (configuration not stated)	OXTR ag 28.5 (no result: TRPML3 agonist, zfTRPN1 agonist) | OXTR agonist cf inactive | V1aR counter 3x inactive
COc1ccc(NS(=O)(=O)c2ccc(-n3nnc4ccccc43)c([N+](=O)[O-])c2)cc1	OXTR ag 23.5 | OXTR agonist cf inactive | V1aR counter 3x inactive
Cc1cccc(CNC(=O)c2cc(S(=O)(=O)N3CCOCC3)cn2C)c1	none (no result: TRPML3 agonist, zfTRPN1 agonist)
COc1ccccc1-[n+]1c(C)cc(/C=C2\Sc3ccccc3N2C)cc1C	OXTR ag 25.5, TRPML3 agonist 11.8, zfTRPN1 agonist 26.0 | OXTR agonist cf 26.0 | V1aR counter 3x 25.6
C#CCOCCOCCOCCNc1nc(N2CCN(C(=O)CCCCCCCCCCNC(=O)[C@H](CCCCN)n3cc(C[C@@H](C)CC)nn3)CC2)nc(N2CCN(C(=O)CCCCCCCCCCNC(=O)[C@@H]([C@H](C)O)n3cc(C)nn3)CC2)n1	none (no result: TRPML3 agonist, zfTRPN1 agonist)
COc1ccc(CCNCC(O)Cn2c3ccccc3c3ccccc32)cc1OC (configuration not stated)	OXTR ag 23.4 | OXTR agonist cf 23.7 | V1aR counter 3x inactive
COc1ccc(Cl)cc1NC(=O)NCC1CCN(Cc2cc(C)ccc2C)CC1	OXTR ag 21.3 (no result: TRPML3 agonist, zfTRPN1 agonist) | OXTR agonist cf inactive | V1aR counter 3x inactive
Cc1onc(-c2ccccc2)c1C(=O)NNC(=O)c1ccccc1O	none (no result: TRPML3 agonist, zfTRPN1 agonist)
Clc1ccccc1OCc1nnc(-c2ccccc2Br)o1	none
Cc1ccc(OC(=O)c2ccc(Br)o2)cc1	OXTR ag 26.8 | OXTR agonist cf inactive | V1aR counter 3x inactive
Cc1cc(C)c2c(N)c(C(=O)Nc3nccs3)sc2n1	none
CCCCNC(=O)CCCn1c(=S)[nH]c2cc3c(cc2c1=O)OCO3	OXTR ag 22.0 | OXTR agonist cf inactive | V1aR counter 3x inactive
c1ccc(-c2ncc(CN3CCN(c4ccccn4)CC3)[nH]2)cc1	none
O=C(NCC1CCN(Cc2cccc(Cl)c2)CC1)Nc1ccc(Cl)cc1	OXTR ag 23.4 (no result: TRPML3 agonist, zfTRPN1 agonist) | OXTR agonist cf inactive | V1aR counter 3x inactive
Cc1ccc(C)c(CN2CCC(CNC(=O)Nc3ccc(C)c(C)c3)CC2)c1	none (no result: TRPML3 agonist, zfTRPN1 agonist)
CCCC(=O)c1ccc(N2CCN(C(=O)c3ccccc3Br)CC2)c(F)c1	OXTR ag 19.6 | OXTR agonist cf inactive | V1aR counter 3x inactive
COc1cc(/C=N/OCC(=O)Nc2cc(C)on2)ccc1OCc1ccccc1	OXTR ag 23.5 | OXTR agonist cf inactive | V1aR counter 3x inactive
CO/N=C/c1ccc(N2CCN(C(=O)c3ccc(Cl)cc3Cl)CC2)c([N+](=O)[O-])c1	OXTR ag 27.1 | OXTR agonist cf inactive | V1aR counter 3x inactive
Cc1cccc(CSc2ccc3nnc(-c4cccs4)n3n2)c1	none
